These molecules were tested against T1, OR5M3 (Homo sapiens) (UniProt Q8NGP4). Settings: stereoisomer not certain.
T1 sequence (whole entry): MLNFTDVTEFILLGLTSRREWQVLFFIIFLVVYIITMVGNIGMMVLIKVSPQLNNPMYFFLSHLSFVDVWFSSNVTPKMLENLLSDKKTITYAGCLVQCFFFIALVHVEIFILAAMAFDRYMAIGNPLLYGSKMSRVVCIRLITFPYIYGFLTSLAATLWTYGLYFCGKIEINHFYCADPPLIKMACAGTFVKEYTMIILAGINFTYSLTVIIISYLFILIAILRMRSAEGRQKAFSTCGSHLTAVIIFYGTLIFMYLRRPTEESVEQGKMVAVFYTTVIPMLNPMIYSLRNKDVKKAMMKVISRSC
Summary of the method: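 Each receptor–molecule pair is labelled responsive or non-responsive (inactive) according to whether the original authors judged the measured signal statistically different from baseline. The data were taken from the main text and supplementary material of published papers and checked for typos and inconsistencies. Assay methods differed by source, with transient luciferase assays in mammalian cell lines being common.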
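Note: active if original authors judged signal statistically different from baseline.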

Odorant receptor agonist call, inactive:
CC1=CC(=O)C(C)O1 (centres undefined), C=CC(=O)CC, CCCCC=CC=CC=O, CCCCC=CC=O, CCOC(=O)C1CCCCC1, C=C(C)c1ccc(C)cc1, CCCCCCCCCO, CCC=CCCC=CC=O, CCCCCCCCC=CC=O, C=Cc1ccc(O)cc1, CCOC(=O)CCSC, C=CC(=C)CCC=C(C)C, CC1=CCOC1=O, CC(=O)OCC=Cc1ccccc1, CCC=CCC=O, CCCCCCC1CCC(=O)O1 (centres undefined), CC(C)CC=O, CCOC(=O)c1ccccc1, C=CCSC, COc1cccc(OC)c1O, CSCCC=O, CC(=O)C=CC1=C(C)CCCC1(C)C, CCCCCCCC(=O)[O-].[H+], OCC=Cc1ccccc1, CSCSC, CCC(=O)C(C)=O, CCCCCCO, CCCSSSC, CCCCCC=CCCC=O, CC(=O)OCCc1ccccc1, CCOC(=O)CC(C)C, CCCc1ccc(O)c(OC)c1, CCCCCCCCCC(=O)[O-].[H+], Cc1c[nH]c2ccccc12, C=CC(O)CCCCC (centres undefined), SCc1cccs1, CCC(=O)O, CCCCCCCC(=O)OCC, CC1=CCC2CC1C2(C)C (centres undefined)
